# Source: ChEMBL document CHEMBL2385063, “Identification of 2-(2-(1-naphthoyl)-8-fluoro-3,4-dihydro-1H-pyrido[4,3-b]indol-5(2H)-yl)acetic acid (setipiprant/ACT-129968), a potent, selective, and orally bioavailable chemoattractant receptor-homologous molecule expressed on Th2 cells (CRTH2) antagonist” (J Med Chem, 2013)
# pIC50: −log10 of the molar value. Active and inactive are the calls of the source. The calls are words filed in the database; no cut-off is given here.
# Tests used:
# [1] = Oral bioavailability in Wistar rat at 10 mg/kg; type: ADME, organism-based; settings: in vivo
# Method in brief: (§1)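 Male Wistar rats, three animals per experiment, given iv (0.2, 1 or 2 mg/kg) and po (2 or 10 mg/kg) doses as solutions; AUC0-last, plasma clearance, half-life and oral bioavailability derived.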
# [2] = Half life in Wistar rat at 1 mg/kg, iv and 10 mg/kg, po; type: ADME, organism-based; settings: in vivo; method in brief: as §1
# [3] = Plasma clearance in Wistar rat at 1 mg/kg, iv and 10 mg/kg, po; type: ADME, organism-based; method in brief: as §1
# Rattus norvegicus [4] = assay: AUC(0 to last) in Wistar rat at 1 mg/kg, iv and 10 mg/kg, po; type: ADME, organism-based, Plasma; settings: in vivo; method in brief: as §1
# [5] = Solubility of the compound in water; type: physicochemical
# Method in brief: (§2)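 Compound was stirred in water, 60 mM citrate buffer pH 4 or 70 mM phosphate buffer pH 7 at 300 rpm, 25 °C, for 24 h. The mixture was filtered, and the filtrate concentration was measured by HPLC-UV at 250 nm against a calibration curve.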
# [6] = target: T1, Prostaglandin D2 receptor 2 (Mus musculus) (UniProt Q9Z2J6); assay: Partial agonist activity at mouse CRTH2 receptor assessed as calcium flux by cell-based FLIPR assay; type: functional
# T1 sequence (whole entry): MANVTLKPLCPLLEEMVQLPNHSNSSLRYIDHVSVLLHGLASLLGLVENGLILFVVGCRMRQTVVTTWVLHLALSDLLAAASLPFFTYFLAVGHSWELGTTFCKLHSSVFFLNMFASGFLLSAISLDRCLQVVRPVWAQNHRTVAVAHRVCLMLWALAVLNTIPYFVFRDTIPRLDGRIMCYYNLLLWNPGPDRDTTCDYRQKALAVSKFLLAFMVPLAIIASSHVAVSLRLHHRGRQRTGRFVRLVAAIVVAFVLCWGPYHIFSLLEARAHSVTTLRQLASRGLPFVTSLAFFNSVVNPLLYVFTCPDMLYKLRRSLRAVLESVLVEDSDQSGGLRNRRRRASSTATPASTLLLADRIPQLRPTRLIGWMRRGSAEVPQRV
# [7] = Volume of distribution at steady state in Wistar rat at 1 mg/kg, iv and 10 mg/kg, po; type: ADME, organism-based; settings: in vivo, read-out: Vdss
# Method in brief: (§3)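 Male Wistar rats, three animals per experiment, were dosed intravenously and orally with compound given as solutions.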
# [8] = Half life in Wistar rat at 2 mg/kg, iv and 10 mg/kg, po; type: ADME, organism-based; settings: in vivo; method in brief: as §1
# [9] = Plasma clearance in Wistar rat at 2 mg/kg, iv and 10 mg/kg, po; type: ADME, organism-based; method in brief: as §1
# Rattus norvegicus [10] = assay: AUC(0 to last) in Wistar rat at 2 mg/kg, iv and 10 mg/kg, po; type: ADME, organism-based, Plasma; settings: in vivo; method in brief: as §1
# [11] = Solubility of the compound in water at pH 4.3; type: physicochemical; method in brief: as §2
# [12] = Clearance in beagle dog at 1 mg/kg, iv; type: ADME, organism-based, Canis lupus familiaris; parameters: dose 1 mg/kg, route intravenous; settings: in vivo
# Method in brief: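 Male Beagle dogs, three per experiment, given 1 mg/kg iv as a solution in 10% propylene glycol; plasma clearance determined.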
# [13] = Oral bioavailability in beagle dog at 10 mg/kg; type: ADME, organism-based, Canis lupus familiaris; settings: in vivo
# Method in brief: (§4)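 Male Beagle dogs, three per experiment, dosed orally at 10 mg/kg (with a 1 mg/kg iv arm) as solutions containing 10% propylene glycol; AUC0-last and oral bioavailability derived.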
# Canis familiaris = assay: AUC (0 to last) in beagle dog at 10 mg/kg, po; type: ADME, organism-based, Canis lupus familiaris, Plasma; parameters: time 0 - last, dose 10 mg/kg, route oral; settings: in vivo; method in brief: as §4
# [14] = Volume of distribution at steady state in Wistar rat at 2 mg/kg, iv and 10 mg/kg, po; type: ADME, organism-based; settings: in vivo, read-out: Vdss; method in brief: as §3
# [15] = Solubility of the compound in water at pH 5.7; type: physicochemical
# Method in brief: (§5)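 Compound stirred in 200 μL water at 300 rpm, 25 °C, for 24 h. The biphasic mixture was vacuum-filtered. Filtrate concentration was measured by reversed-phase HPLC with UV detection at 250 nm and quantified from peak area against a calibration curve.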
# CYP3A4 = CYP3A4 (Homo sapiens, UniProt P08684); assay: Inhibition of CYP3A4 in human liver microsomes assessed as midazolam-1'-hydroxylation by LC-MS/MS analysis; type: ADME, Microsome; settings: human, liver microsomes, probe midazolam (1'-hydroxylation)
# CYP2D6 = CYP2D6 (Homo sapiens, UniProt P10635); assay: Inhibition of CYP2D6 in human liver microsomes assessed as dextromethorphan O-demethylation by LC-MS/MS analysis; type: ADME, Microsome; settings: human, liver microsomes, probe dextromethorphan (O-demethylation)
# [16] = Solubility of the compound in water at pH 4.9; type: physicochemical; method in brief: as §5
# [17] = Solubility of the compound in water at pH 3.9; type: physicochemical; method in brief: as §2
# [18] = Solubility of the compound in water at pH 3.8; type: physicochemical; method in brief: as §2
# [19] = Oral bioavailability in Wistar rat at 2 mg/kg; type: ADME, organism-based; settings: in vivo; method in brief: as §1
# [20] = Half life in Wistar rat at 0.2 mg/kg, iv and 2 mg/kg, po; type: ADME, organism-based; settings: in vivo; method in brief: as §1
# [21] = Plasma clearance in Wistar rat at 0.2 mg/kg, iv and 2 mg/kg, po; type: ADME, organism-based; method in brief: as §1
# Rattus norvegicus [22] = assay: AUC(0 to last) in Wistar rat at 0.2 mg/kg, iv and 2 mg/kg, po; type: ADME, organism-based, Plasma; settings: in vivo; method in brief: as §1
# [23] = Volume of distribution at steady state in Wistar rat at 0.2 mg/kg, iv and 2 mg/kg, po; type: ADME, organism-based; settings: in vivo, read-out: Vdss; method in brief: as §3
# Sequence of CYP2D6 (P10635 whole entry): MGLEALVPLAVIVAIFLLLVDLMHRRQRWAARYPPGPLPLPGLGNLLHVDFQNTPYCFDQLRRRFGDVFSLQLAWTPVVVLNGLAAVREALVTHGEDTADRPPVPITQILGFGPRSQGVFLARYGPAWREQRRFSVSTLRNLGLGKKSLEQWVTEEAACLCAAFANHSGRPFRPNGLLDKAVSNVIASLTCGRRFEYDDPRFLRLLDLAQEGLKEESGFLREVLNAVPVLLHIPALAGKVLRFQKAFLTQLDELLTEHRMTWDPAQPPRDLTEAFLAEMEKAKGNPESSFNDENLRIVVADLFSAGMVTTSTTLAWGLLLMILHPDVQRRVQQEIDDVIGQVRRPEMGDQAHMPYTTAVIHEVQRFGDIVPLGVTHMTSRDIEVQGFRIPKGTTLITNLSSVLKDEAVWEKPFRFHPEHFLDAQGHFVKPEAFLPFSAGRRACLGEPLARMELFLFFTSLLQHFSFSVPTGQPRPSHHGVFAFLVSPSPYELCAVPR
# Sequence of CYP3A4 (P08684 whole entry): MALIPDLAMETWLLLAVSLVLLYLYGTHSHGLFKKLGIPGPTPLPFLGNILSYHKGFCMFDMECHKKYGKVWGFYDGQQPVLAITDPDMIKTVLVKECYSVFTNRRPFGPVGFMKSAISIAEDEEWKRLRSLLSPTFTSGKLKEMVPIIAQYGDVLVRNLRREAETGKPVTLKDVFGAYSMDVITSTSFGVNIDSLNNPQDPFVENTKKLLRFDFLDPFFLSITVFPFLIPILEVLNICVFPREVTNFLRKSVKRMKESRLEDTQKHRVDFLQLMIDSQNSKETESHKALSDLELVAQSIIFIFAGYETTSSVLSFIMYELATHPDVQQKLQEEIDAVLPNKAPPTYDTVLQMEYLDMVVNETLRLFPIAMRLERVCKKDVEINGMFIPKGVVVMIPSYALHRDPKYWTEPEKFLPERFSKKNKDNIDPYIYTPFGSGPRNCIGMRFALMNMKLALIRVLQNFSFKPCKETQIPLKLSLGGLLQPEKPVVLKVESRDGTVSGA
smiles,measurement,setting,value
O=C(O)Cn1c2c(c3ccccc31)CN(C(=O)c1cccc3ccccc13)CC2,bioavailability,[1],36%
same,half-life,[2],5.8 h
same,clearance,[3],1.1 mL/min/kg
same,AUClast,Rattus norvegicus [4],57300 ng·h/mL
same,solubility,[5],335 µg/mL
same,Activity,[6],Active
same,Vd,[7],0.4 L/kg
O=C(O)Cn1c2c(c3cc(F)ccc31)CN(C(=O)c1cccc3ccccc13)CC2 [SETIPIPRANT],bioavailability,[1],44%
same,half-life,[8],6 h
same,clearance,[9],1.3 mL/min/kg
same,AUClast,Rattus norvegicus [10],58500 ng·h/mL
same,solubility,[11],50 µg/mL
same,Activity,[6],Active
same,clearance,[12],1.3 mL/min/kg
same,bioavailability,[13],55%
same,AUClast,Canis familiaris,91100 ng·h/mL
same,Vd,[14],0.4 L/kg
O=C(O)Cn1c2c(c3cc(F)ccc31)CN(C(=O)Cc1cccc3ccccc13)CC2,solubility,[15],28 µg/mL
O=C(O)Cn1c2c(c3ccccc31)CN(C(=O)c1ccccc1)CC2,AUClast,Rattus norvegicus [4],6300 ng·h/mL
same,pIC50,CYP3A4,< 4.30
same,pIC50,CYP2D6,< 4.30
same,solubility,[11],64 µg/mL
same,Vd,[7],0.4 L/kg
O=C(O)Cn1c2c(c3cc(F)ccc31)CN(C(=O)c1cccc(Cl)c1)CC2,bioavailability,[1],23%
same,half-life,[2],2.3 h
same,clearance,[3],5.9 mL/min/kg
same,AUClast,Rattus norvegicus [4],6450 ng·h/mL
same,solubility,[16],25 µg/mL
same,Activity,[6],Active
same,clearance,[12],11 mL/min/kg
same,bioavailability,[13],64%
same,AUClast,Canis familiaris,9620 ng·h/mL
same,Vd,[7],0.4 L/kg
CCc1ccc(-c2ccc(C(=O)N3CCc4c(c5ccccc5n4CC(=O)O)C3)cc2)cc1,bioavailability,[1],4%
same,half-life,[8],0.5 h
same,clearance,[9],35 mL/min/kg
same,AUClast,Rattus norvegicus [10],171 ng·h/mL
same,solubility,[11],2 µg/mL
same,Vd,[14],0.4 L/kg
O=C(O)Cn1c2c(c3cc(F)ccc31)CN(C(=O)c1cccs1)CC2,bioavailability,[1],5%
same,half-life,[2],0.6 h
same,clearance,[3],36 mL/min/kg
same,AUClast,Rattus norvegicus [4],244 ng·h/mL
same,solubility,[17],50 µg/mL
same,Vd,[7],0.4 L/kg
O=C(O)Cn1c2c(c3ccccc31)CN(C(=O)c1cccc(Cl)c1)CC2,solubility,[18],110 µg/mL
O=C(O)Cn1c2c(c3cc(F)ccc31)CN(C(=O)Cc1c[nH]c3ccccc13)CC2,bioavailability,[19],2%
same,half-life,[20],1.2 h
same,clearance,[21],11 mL/min/kg
same,AUClast,Rattus norvegicus [22],62 ng·h/mL
same,solubility,[18],45 µg/mL
same,Vd,[23],0.4 L/kg
